FLuc stim CS = FLuc activators, initial screening, artefact control for FLuc-dependent activation tests, biochemical, ATPlite luminescence. Luciferin 4-monooxygenase (Photinus pyralis), P08659. ATPlite luciferase biochemical, 10 min; 0 = ATP-free wells, 1 = DMSO control. activation factor at 10 µM. 200,000 tested, under 10 active;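 active = luciferase activation factor, scaled between plate controls, of at least 2 with compound at 10 µM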
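assay system = Luciferase/luciferin detection reagent, cell-free biochemical luciferase assay | also added = ATP substrate | times = 10 min post-reagent at room temperature | measured by = luminescence from luciferase reaction | measure = luciferase activation, seen as luminescence increase over controls | benchmarks = low control with PBS replacing ATP, high control enzyme plus ATP without compound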
Diaphorase inh = diaphorase inhibitors and chemical oxidizers, primary screen, counter-screen for diaphorase-coupled primary assays, biochemical, uHTS, resorufin fluorescence. diaphorase resazurin-to-resorufin fluorescence, NADH, 16 min; bacterial (C. kluyveri) enzyme, not human. inhibition, % at 20 µM. 190,000 tested, 0.69% active;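 active = primary screen inhibition at 20 µM above a set limit, cut at about 50% in these data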;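 note: plate controls were DMSO with full reaction for no effect and wells lacking NADH for full effect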
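Assay system – diaphorase enzyme from Clostridium kluyveri · Amount – diaphorase 0.14 U/mL (working solution) · Times – reaction incubation of 16 min at room temperature · Controls – No-NADH positive control and DMSO neutral control · Signal – resorufin fluorescence 544/590 nm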
PMI act satM6P = human PMI activators, high substrate, primary screen, biochemical, fluorescence intensity, near-saturating mannose 6-phosphate; Mannose-6-phosphate isomerase (Homo sapiens), P34949; coupled PMI enzyme assay, resazurin fluorescence, 20 min; stronger effect = higher value; 1 = untreated enzyme, 0 = substrate-free blank; activation factor at 20 µM; 190,000 tested, 0.34% active; AID 1216, 2008;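 active = activation factor of 2 or more at 20 µM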
Target sequence (P34949 whole entry, looked up): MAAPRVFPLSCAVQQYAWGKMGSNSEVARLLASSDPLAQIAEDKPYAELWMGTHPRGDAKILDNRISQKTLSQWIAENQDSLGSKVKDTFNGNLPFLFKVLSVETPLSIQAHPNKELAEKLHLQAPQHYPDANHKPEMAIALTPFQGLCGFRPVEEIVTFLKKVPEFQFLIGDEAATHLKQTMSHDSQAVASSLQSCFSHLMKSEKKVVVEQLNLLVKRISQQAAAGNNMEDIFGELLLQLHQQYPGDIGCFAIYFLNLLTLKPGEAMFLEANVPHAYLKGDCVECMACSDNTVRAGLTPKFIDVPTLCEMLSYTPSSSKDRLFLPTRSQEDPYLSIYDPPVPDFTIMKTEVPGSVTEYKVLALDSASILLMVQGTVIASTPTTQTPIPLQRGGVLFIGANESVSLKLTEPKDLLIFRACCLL
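test system = human PMI in coupled enzyme assay | medium = HEPES-buffered pH 7.4 with magnesium and detergent | also added = 1.0 mM mannose-6-phosphate substrate with 0.22 mM NADP+ | compound = 20 µM single dose | times = 20 min incubation at room temperature | measured by = resorufin fluorescence (Ex 544/Em 590 nm) from resazurin via diaphorase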
Diaphorase act = compounds boosting diaphorase resazurin reduction – biochemical, uHTS, resorufin fluorescence, counter-screen for diaphorase-coupled primary assays, primary screen. Diaphorase/resazurin coupled assay, 16 min; stronger effect = higher value; 1 = vehicle wells, 0 = NADH-free wells. activation factor at 20 µM. 190,000 tested, 0.005% active. AID 1229, 2008;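 active = diaphorase activity raised at least twofold by the compound at 20 µM; inactive = activation factor below 2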
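Material: purified diaphorase enzyme from Clostridium kluyveri; Also added: 0.114 mM NADH and 0.1 mM resazurin, final amounts; Doses: single compound dose of 20 µM, 1% DMSO final; Times: 16 min enzyme reaction, ambient temperature; Detection: resorufin fluorescence, excitation 544 nm, emission 590 nm; Measure: increased resorufin signal from activators or reducing compounds.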
FLuc inhib CS = firefly luciferase enzyme inhibitors, primary screen, artefact control for luciferase-based inhibitor screens, biochemical, luminescence, ATPLite | Luciferin 4-monooxygenase (Photinus pyralis), P08659 | inhibition, % at 10 µM | 200,000 tested, 1.5% active | 10 min;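 active = inhibition above about 50% when tested at 10 µM, limit read from the data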
PMI act = activators of human PMI, primary screen, biochemical, fluorescence intensity, near-Km mannose 6-phosphate; Mannose-6-phosphate isomerase (Homo sapiens), P34949; purified human PMI, coupled resazurin fluorescence, 20 min; stronger effect = higher value; 1 = vehicle control, 0 substrate-free wells; activation factor at 20 µM; 190,000 tested, 0.005% active;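 active = activation factor of 2 or more at 20 µM, relative to plate controls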
Active calls of the source: *. Most compounds without a hit are left out; they make up all but 2.5% or so of the library.

Screening CCOc1cc(C=O)ccc1OCCCN1C(=O)NC(C)(C)C1=O returned FLuc stim CS 1.1, Diaphorase inh 5.8, PMI act satM6P 1, Diaphorase act 0.9, FLuc inhib CS -5.4 and PMI act 1.1.
`O=C(/C=C/Nc1cccc(C(F)(F)F)c1)c1ccco1` gave FLuc stim CS 0.7 and FLuc inhib CS 33.6.
Screening COC(=O)/C=C/c1ccc2c(c1)OCO2 returned FLuc stim CS 0.9, Diaphorase inh 1.8, PMI act satM6P 0.9, Diaphorase act 1, FLuc inhib CS 8.6 and PMI act 1.
`Cc1ccc(C)c(C(=O)COC(=O)c2cccc(N3C(=O)c4c(C)nc5ccccc5c4C3=O)c2)c1` gave FLuc stim CS 0.4, Diaphorase inh 12.2, PMI act satM6P 1, Diaphorase act 0.9, FLuc inhib CS 60.4* and PMI act 1.
For CNC(=S)N/N=C/c1cccc(OCc2ccccc2F)c1 the results were FLuc stim CS 0.5, Diaphorase inh 24.4, PMI act satM6P 0.9, Diaphorase act 0.8, FLuc inhib CS 51.5* and PMI act 0.9.
For O=Cc1cn(CC(=O)Nc2ccc3c(c2)OCO3)c2ccccc12 the results were FLuc stim CS 1, Diaphorase inh 12.2, PMI act satM6P 1, Diaphorase act 0.9, FLuc inhib CS -1.5 and PMI act 1.
`COc1cc(OC)c(-c2nc3ccccc3s2)cc1OC` gave FLuc stim CS 1, Diaphorase inh 14.2, PMI act satM6P 1, Diaphorase act 0.9, FLuc inhib CS -2.0 and PMI act 0.9.
For Cc1ccn2cc(-c3ccc(NC(=O)c4ccco4)cc3)nc2c1 the results were FLuc stim CS 0.4, Diaphorase inh 0.5, PMI act satM6P 1, Diaphorase act 1, FLuc inhib CS 55.2* and PMI act 1.
For CCCCOc1ccc(/C=C/C2=CC(C)(C)NC(=S)N2)cc1OCC the results were FLuc stim CS 1, Diaphorase inh 2.6, PMI act satM6P 2*, Diaphorase act 1, FLuc inhib CS 0.2 and PMI act 1.6.
`Cc1cc(NCC(C)C)n2ncnc2n1` gave FLuc stim CS 1, Diaphorase inh 8.2, PMI act satM6P 1, Diaphorase act 0.9, FLuc inhib CS 0.3 and PMI act 1.
`O=C(/C=C/c1ccco1)Nc1ccccn1` gave FLuc stim CS 0.3, Diaphorase inh 14.8, PMI act satM6P 0.9, Diaphorase act 0.9, FLuc inhib CS 69.1* and PMI act 0.9.
Oc1ccc(CN2CCC(Cc3ccccc3)CC2)c2cccnc12 was read as FLuc stim CS 1, Diaphorase inh 61.8*, PMI act satM6P 0.5, Diaphorase act 0.4, FLuc inhib CS -4.2 and PMI act 0.7.
CSc1ccc(/C=N/Nc2nc(C)cc(C)n2)cc1 was read as FLuc stim CS 1, Diaphorase inh 2.5, PMI act satM6P 1, Diaphorase act 1, FLuc inhib CS 4.4 and PMI act 1.
Screening NNC(=O)c1cc2ccccc2cc1O returned FLuc stim CS 1, Diaphorase inh 8.7, PMI act satM6P 1, Diaphorase act 0.9, FLuc inhib CS -2.1 and PMI act 0.9.
For CCc1ccc(Nc2nnc(SCC(=O)Nc3cccc(S(=O)(=O)NC4=NCCCCC4)c3)s2)cc1 the results were FLuc stim CS 0.2, Diaphorase inh 23.8, PMI act satM6P 0.8, Diaphorase act 0.8, FLuc inhib CS 81.5* and PMI act 0.8.
For CCCCOC(=O)Nc1nc2ccc(OC)cc2s1 the results were FLuc stim CS 0.9, Diaphorase inh -1.7, PMI act satM6P 0.9, Diaphorase act 1, FLuc inhib CS 6.2 and PMI act 0.9.
For Cc1cc(=O)[nH]c(SCC(=O)N(CCC#N)c2ccccc2)c1C#N the results were FLuc stim CS 1, Diaphorase inh 2.3, PMI act satM6P 1, Diaphorase act 1, FLuc inhib CS -1.8 and PMI act 1.2.
O=C(c1ccccc1)c1cc(Cl)ccc1N1C(=O)C=CC1=O was read as FLuc stim CS 0.4, Diaphorase inh 10.7, PMI act satM6P 1.5, Diaphorase act 0.9, FLuc inhib CS 57.7* and PMI act 1.2.
CC(NC(=O)c1ccccc1NC(=O)c1ccccc1)C(=O)N1CCOCC1 (configuration not stated) was read as FLuc stim CS 1, Diaphorase inh 10.6, PMI act satM6P 1, Diaphorase act 0.9, FLuc inhib CS -1.3 and PMI act 1.
For O=C(c1cc2c(=O)n3ccccc3nc2s1)N1CCN(Cc2ccc3c(c2)OCO3)CC1 the results were FLuc stim CS 1.1, Diaphorase inh 17.9, PMI act satM6P 0.8, Diaphorase act 0.8, FLuc inhib CS -8.2 and PMI act 0.9.
For CN(C)S(=O)(=O)c1cccc(-c2cn3cc(Cl)ccc3n2)c1 the results were FLuc stim CS 0.9, Diaphorase inh 8.8, PMI act satM6P 1.1, Diaphorase act 0.9, FLuc inhib CS 6.7 and PMI act 1.1.
Screening CCOc1ccc2nc3c(cc2c1)CN(CCCO)C(=NCCOC)S3 returned FLuc stim CS 1, Diaphorase inh 25.9, PMI act satM6P 0.7, Diaphorase act 0.7, FLuc inhib CS -4.2 and PMI act 0.9.
`CCN(CC)S(=O)(=O)c1cccc(-c2n[nH]c(=S)n2/N=C/c2ccc(OC)cc2)c1` gave FLuc stim CS 1, Diaphorase inh 78.5*, PMI act satM6P 0.8, Diaphorase act 0.2, FLuc inhib CS -0.2 and PMI act 0.8.
CSc1ccc(CN2C(=O)NC3(CCCCC3)C2=O)cc1 was read as FLuc stim CS 1.1, Diaphorase inh 4.2, PMI act satM6P 0.9, Diaphorase act 1, FLuc inhib CS -9.1 and PMI act 0.9.

Bioassay records: PubChem, Sanford-Burnham Center for Chemical Genomics
